Results from ChEMBL document CHEMBL5058577, “EUbOPEN Chemogenomics Library 2 (Multiplex)” (2022).

Test system: U2OS
Assay: Multiplex assay against U2OS
Type: toxicity, cell-based
Details: human
Summary of the method: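 Hoechst33342, BioTracker Green Microtubule Cytoskeleton Dye, MitoTracker Red and Annexin V Alexa Fluor 680 were added to live cells at seeding, and imaging on a CQ1 microscope at 37°C and 5% CO2 followed compound addition. Gating by CellPathfinder machine learning separated cells into Hoechst high-intensity objects or normal cells, then normal cells into healthy, pyknosed or fragmented nuclei, then pyknosed cells into mitotic or apoptotic. Per cents of healthy-nucleus cells are reported for the tubulin, mitochondrial-mass and membrane-permeability phenotypes.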

[1] = 12 h, 1 µM, compound concentration 1 uM, replicate 1
[2] = 12 h, 1 µM, compound concentration 1 uM, replicate 2
[3] = 12 h, 10 µM, compound concentration 10 uM, replicate 1
[4] = 12 h, 10 µM, compound concentration 10 uM, replicate 2
[5] = 24 h, 1 µM, compound concentration 1 uM, replicate 1
[6] = 24 h, 1 µM, compound concentration 1 uM, replicate 2
[7] = 24 h, 10 µM, compound concentration 10 uM, replicate 1
[8] = 24 h, 10 µM, compound concentration 10 uM, replicate 2
[9] = 48 h, 1 µM, compound concentration 1 uM, replicate 1
[10] = 48 h, 1 µM, compound concentration 1 uM, replicate 2
[11] = 48 h, 10 µM, compound concentration 10 uM, replicate 1
[12] = 48 h, 10 µM, compound concentration 10 uM, replicate 2

CC[C@@H](C)Nc1nc(C)nc2c(-c3ccc(OC)nc3C)c(C)nn12 [PEXACERFONT]
Population Apoptotic (%) [1]: 73%
Population Fragmented Nuclei (%) [1]: 24%
Population Healthy Nuclei (%) [1]: 66%
Population Hoechst High Intensity Objects (%) [1]: 3%
Population Membrane Permeable-Phenotype (%) [1]: 2%
Population Mitochondria Different-Phenotype (%) [1]: 3%
Population Mitotic Cells (%) [1]: 26%
Population Normal (%) [1]: 96%
Population Pyknosed Nuclei (%) [1]: 9%
Population Tubulin-Different-Phenotype (%) [1]: 2%
Total Cell Count [1]: 258
Population Apoptotic (%) [2]: 87%
Population Fragmented Nuclei (%) [2]: 17%
Population Healthy Nuclei (%) [2]: 76%
Population Hoechst High Intensity Objects (%) [2]: 0%
Population Membrane Permeable-Phenotype (%) [2]: 1%
Population Mitochondria Different-Phenotype (%) [2]: 0%
Population Mitotic Cells (%) [2]: 12%
Population Normal (%) [2]: 99%
Population Pyknosed Nuclei (%) [2]: 5%
Population Tubulin-Different-Phenotype (%) [2]: 0%
Total Cell Count [2]: 136
Population Apoptotic (%) [3]: 90%
Population Fragmented Nuclei (%) [3]: 26%
Population Healthy Nuclei (%) [3]: 64%
Population Hoechst High Intensity Objects (%) [3]: 1%
Population Membrane Permeable-Phenotype (%) [3]: 2%
Population Mitochondria Different-Phenotype (%) [3]: 1%
Population Mitotic Cells (%) [3]: 9%
Population Normal (%) [3]: 98%
Population Pyknosed Nuclei (%) [3]: 8%
Population Tubulin-Different-Phenotype (%) [3]: 1%
Total Cell Count [3]: 265
Population Fragmented Nuclei (%) [4]: 21%
Population Healthy Nuclei (%) [4]: 70%
Population Membrane Permeable-Phenotype (%) [4]: 12%
Population Mitochondria Different-Phenotype (%) [4]: 7%
Population Mitotic Cells (%) [4]: 10%
Population Pyknosed Nuclei (%) [4]: 7%
Population Tubulin-Different-Phenotype (%) [4]: 4%
Total Cell Count [4]: 128
Population Apoptotic (%) [5]: 80%
Population Fragmented Nuclei (%) [5]: 21%
Population Healthy Nuclei (%) [5]: 69%
Population Hoechst High Intensity Objects (%) [5]: 2%
Population Membrane Permeable-Phenotype (%) [5]: 5%
Population Mitochondria Different-Phenotype (%) [5]: 2%
Population Mitotic Cells (%) [5]: 20%
Population Normal (%) [5]: 97%
Population Pyknosed Nuclei (%) [5]: 8%
Population Tubulin-Different-Phenotype (%) [5]: 2%
Total Cell Count [5]: 346
Population Apoptotic (%) [6]: 85%
Population Fragmented Nuclei (%) [6]: 16%
Population Healthy Nuclei (%) [6]: 75%
Population Membrane Permeable-Phenotype (%) [6]: 3%
Population Mitochondria Different-Phenotype (%) [6]: 6%
Population Mitotic Cells (%) [6]: 14%
Total Cell Count [6]: 172
Population Apoptotic (%) [7]: 80%
Population Fragmented Nuclei (%) [7]: 21%
Population Healthy Nuclei (%) [7]: 71%
Population Hoechst High Intensity Objects (%) [7]: 2%
Population Membrane Permeable-Phenotype (%) [7]: 5%
Population Mitochondria Different-Phenotype (%) [7]: 3%
Population Mitotic Cells (%) [7]: 19%
Population Normal (%) [7]: 97%
Population Pyknosed Nuclei (%) [7]: 7%
Population Tubulin-Different-Phenotype (%) [7]: 4%
Total Cell Count [7]: 307
Population Apoptotic (%) [8]: 92%
Population Fragmented Nuclei (%) [8]: 14%
Population Healthy Nuclei (%) [8]: 77%
Population Hoechst High Intensity Objects (%) [8]: 0%
Population Membrane Permeable-Phenotype (%) [8]: 7%
Population Mitotic Cells (%) [8]: 7%
Population Normal (%) [8]: 99%
Population Pyknosed Nuclei (%) [8]: 8%
Population Tubulin-Different-Phenotype (%) [8]: 3%
Total Cell Count [8]: 159
Population Apoptotic (%) [9]: 88%
Population Fragmented Nuclei (%) [9]: 16%
Population Healthy Nuclei (%) [9]: 75%
Population Hoechst High Intensity Objects (%) [9]: 1%
Population Membrane Permeable-Phenotype (%) [9]: 3%
Population Mitochondria Different-Phenotype (%) [9]: 1%
Population Mitotic Cells (%) [9]: 11%
Population Normal (%) [9]: 98%
Population Pyknosed Nuclei (%) [9]: 7%
Population Tubulin-Different-Phenotype (%) [9]: 1%
Total Cell Count [9]: 476
Population Apoptotic (%) [10]: 91%
Population Healthy Nuclei (%) [10]: 73%
Population Hoechst High Intensity Objects (%) [10]: 2%
Population Membrane Permeable-Phenotype (%) [10]: 5%
Population Mitochondria Different-Phenotype (%) [10]: 4%
Population Mitotic Cells (%) [10]: 8%
Population Normal (%) [10]: 97%
Population Pyknosed Nuclei (%) [10]: 9%
Population Tubulin-Different-Phenotype (%) [10]: 4%
Total Cell Count [10]: 261
Population Apoptotic (%) [11]: 94%
Population Fragmented Nuclei (%) [11]: 17%
Population Healthy Nuclei (%) [11]: 74%
Population Hoechst High Intensity Objects (%) [11]: 1%
Population Membrane Permeable-Phenotype (%) [11]: 4%
Population Mitochondria Different-Phenotype (%) [11]: 1%
Population Mitotic Cells (%) [11]: 5%
Population Normal (%) [11]: 98%
Population Pyknosed Nuclei (%) [11]: 8%
Population Tubulin-Different-Phenotype (%) [11]: 1%
Total Cell Count [11]: 478
Population Apoptotic (%) [12]: 100%
Population Fragmented Nuclei (%) [12]: 13%
Population Healthy Nuclei (%) [12]: 77%
Population Membrane Permeable-Phenotype (%) [12]: 6%
Population Mitochondria Different-Phenotype (%) [12]: 3%
Population Mitotic Cells (%) [12]: 0%
Population Tubulin-Different-Phenotype (%) [12]: 2%
Total Cell Count [12]: 242
